Measurements collected from several papers.
Each line is one published result; the experiments were not run side by side. ≈ marks a conversion by molar mass, not a printed value.

| SMILES | organism | assay | test system | conditions | endpoint | value |
| --- | --- | --- | --- | --- | --- | --- |
| CC1(C)OB(c2ccc(CNS(=O)(=O)c3cc(C(=O)Nc4cc(F)c(F)c(F)c4)ccc3F)cc2)OC1(C)C | Hepatitis B virus | viral replication, inhibitor, qPCR | HePAD38 | 6 days | EC50 | 490 nM |
| Cc1ccc(C)n1-c1ccc(-c2n[nH]c(=S)[nH]2)cc1 | Saccharomyces cerevisiae | microbial growth, broth dilution | ATCC9763 |  | MIC | > 500 µg/mL |
| Nc1ccn([C@@H]2CS[C@H](CO)O2)c(=O)n1 | Hepatitis B virus | viral replication, qPCR | HepG2.2.15 | 6 days | IC50 | 7370 nM |
| O=C(N/N=C/c1ccc([N+](=O)[O-])o1)c1ccc(O)cc1 | Aliivibrio fischeri | microbial growth |  |  | MIC90 | 7.8 µg/mL (≈ 28.3 µM) |
| Cl.NCCc1ccccc1Oc1ccc(-c2noc(-c3ccc(O)cc3)n2)cc1 | Clostridioides difficile | microbial growth, broth dilution |  | 48 h | MIC | 8 µg/mL |
| COc1c(N2C[C@@H]3CCCN[C@@H]3C2)c(F)cc2c(=O)c(C(=O)O)cn(C3CC3)c12 | Aliivibrio fischeri | microbial growth |  |  | MIC90 | 0.06 µg/mL (≈ 0.149 µM) |
| O=C(O)CCc1ccccc1Oc1ccc(-c2noc(-c3ccc(O)cc3)n2)cc1 | Clostridioides difficile | microbial growth, broth dilution |  | 48 h | MIC | 4 µg/mL (≈ 9.94 µM) |
| O=C(Nc1cc(F)c(F)c(F)c1)c1ccc(F)c(S(=O)(=O)NCc2ccc(B(O)O)cc2)c1 | Hepatitis B virus | viral replication, inhibitor, qPCR | HePAD38 | 6 days | EC50 | 380 nM |
| Cc1ccc(C)n1-c1ccc(-c2nnc(-c3ccccc3[N+](=O)[O-])[nH]2)cc1 | Saccharomyces cerevisiae | microbial growth, broth dilution | ATCC9763 |  | MIC | 31.2 µg/mL (≈ 87 µM) |
| O=C(O)CNc1ccc(-c2nc(-c3ccc(Oc4ccccc4)cc3)no2)cc1 | Clostridioides difficile | microbial growth, broth dilution |  | 48 h | MIC | 13 µg/mL (≈ 33.6 µM) |
